{"source": "ChEMBL document CHEMBL1221219", "about": "“Selective blockade of 2-arachidonoylglycerol hydrolysis produces cannabinoid behavioral effects” (Nat Chem Biol, 2009)", "key": {"[1]": {"target": "T1, Monoglyceride lipase (Mus musculus) (UniProt O35678)", "T1 sequence (whole entry)": "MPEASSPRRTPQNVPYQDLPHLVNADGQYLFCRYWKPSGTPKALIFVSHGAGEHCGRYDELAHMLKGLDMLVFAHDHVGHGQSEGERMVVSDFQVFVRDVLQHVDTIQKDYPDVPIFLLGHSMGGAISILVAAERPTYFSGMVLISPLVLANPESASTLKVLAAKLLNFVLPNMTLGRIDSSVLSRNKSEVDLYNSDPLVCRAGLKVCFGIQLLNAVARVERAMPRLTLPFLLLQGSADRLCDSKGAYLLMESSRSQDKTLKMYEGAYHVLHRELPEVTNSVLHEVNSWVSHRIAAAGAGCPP", "test": "Inhibition of MAGL in C57B1/6J mouse brain membrane after 30 mins by competitive activity-based protein profiling method", "assay_type": "cell membranes", "method_in_brief": "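Mouse brain membrane proteome (1 mg ml^-1 in PBS) preincubated 30 min at 37°C with inhibitor (1 nM-10 μM). FP-rhodamine then added (2 μM final) for 30 min at room temperature. Reaction quenched in SDS loading buffer, boiled 5 min at 90°C, resolved by SDS-PAGE and read by in-gel fluorescence.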"}, "[2]": {"target": "T2, Monoacylglycerol lipase ABHD6 (Mus musculus) (UniProt Q8R2Y0)", "T2 sequence (whole entry)": "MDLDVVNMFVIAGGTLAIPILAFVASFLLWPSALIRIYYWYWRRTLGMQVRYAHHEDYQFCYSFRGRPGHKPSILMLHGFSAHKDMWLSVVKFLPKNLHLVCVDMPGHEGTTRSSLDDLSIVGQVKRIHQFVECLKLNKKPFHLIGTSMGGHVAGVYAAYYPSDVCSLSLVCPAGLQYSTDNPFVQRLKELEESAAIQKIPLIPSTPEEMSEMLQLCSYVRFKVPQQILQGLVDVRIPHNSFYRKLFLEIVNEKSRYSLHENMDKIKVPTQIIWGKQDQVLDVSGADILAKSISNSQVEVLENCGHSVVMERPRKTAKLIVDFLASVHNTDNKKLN", "test": "Inhibition of ABHD6 in C57B1/6J mouse brain membrane after 30 mins by competitive activity-based protein profiling method", "assay_type": "cell membranes", "method_in_brief": "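Mouse brain membrane proteome at 1 mg ml^-1 in PBS was preincubated with inhibitor (1 nM-10 μM) for 30 min at 37°C. FP-rhodamine was then added at 2 μM final for 30 min at room temperature, followed by SDS-PAGE and in-gel fluorescence scanning.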"}, "[3]": {"target": "T3, Monoglyceride lipase (Rattus norvegicus, UniProt Q8R431)", "T3 sequence (Q8R431 whole entry)": "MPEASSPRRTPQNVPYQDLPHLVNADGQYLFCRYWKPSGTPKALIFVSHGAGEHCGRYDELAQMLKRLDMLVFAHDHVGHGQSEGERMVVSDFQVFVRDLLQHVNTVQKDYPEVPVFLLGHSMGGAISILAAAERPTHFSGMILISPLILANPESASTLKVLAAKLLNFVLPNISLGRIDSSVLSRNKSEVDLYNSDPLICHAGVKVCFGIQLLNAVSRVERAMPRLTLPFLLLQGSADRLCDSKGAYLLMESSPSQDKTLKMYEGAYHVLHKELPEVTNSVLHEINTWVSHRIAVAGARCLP", "test": "Inhibition of MAGL in Wistar rat brain"}}, "note": "pIC50: −log10 of the molar value. Calls of active or inactive are those of the source. The calls are words filed in the database; no cut-off is given here.", "data": [{"molecule": "CN(Cc1cccc(-c2ccncc2)c1)C(=O)Oc1ccc([N+](=O)[O-])cc1", "values": [{"measurement": "inhibition", "setting": "[1]", "result": "Active"}, {"measurement": "inhibition", "setting": "[2]", "result": "Active"}]}, {"molecule": "O=C(Oc1ccc([N+](=O)[O-])cc1)N1CCN(C(c2ccc(F)cc2)c2ccc(F)cc2)CC1", "values": [{"measurement": "inhibition", "setting": "[1]", "result": "Active"}, {"measurement": "inhibition", "setting": "[2]", "result": "Active"}]}, {"molecule": "O=C(Nc1cccc(-c2ccccc2)c1)OC1CCCCC1", "values": [{"measurement": "pIC50", "setting": "[3]", "result": 3.70}]}, {"molecule": "COc1ccc(C(c2ccc(OC)cc2)N2CCN(C(=O)Oc3ccc([N+](=O)[O-])cc3)CC2)cc1", "values": [{"measurement": "inhibition", "setting": "[1]", "result": "Active"}, {"measurement": "inhibition", "setting": "[2]", "result": "Active"}]}, {"molecule": "COc1ccc(C(O)(c2ccc(OC)cc2)C2CCN(C(=O)Oc3ccc([N+](=O)[O-])cc3)CC2)cc1", "values": [{"measurement": "inhibition", "setting": "[1]", "result": "Active"}]}]}
